For 35 compounds, inhibition in vivo results are on record in ChEMBL document CHEMBL3272230, “Hypoglycemic alpha-cycloalkylphenylmehtyl, furanalkyl, and thiophenealkyl lactamimides” (1976).

Assay type in all cases: functional
Assay [1] has as its system Rattus norvegicus. Briefly: Hypoglycemic activity in fasted glucose primed Sprague-Dawley rat assessed as plasma glucose level at 12.5 mg/kg administered via oral gavage measured after 2 hrs by glucose-oxidase method relative to control. The method in brief:
(§1)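 Young male Sprague-Dawley rats, 105-115 g, fasted overnight. Glucose 1 g/kg given subcutaneously, then test compound immediately by gavage. Blood taken 2 h later and plasma glucose measured by glucose oxidase. Six treated rats per group against six glucose-primed controls given vehicle only by gavage. Result expressed as % reduction versus control; values over 20% significant at p ≤ 0.05.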

Assay [2] has as its system Rattus norvegicus. Briefly: Hypoglycemic activity in fasted glucose primed Sprague-Dawley rat assessed as plasma glucose level at 100 mg/kg administered via oral gavage measured after 2 hrs by glucose-oxidase method relative to control. In short, it runs like this: as §1
The subject of assay [3] is Rattus norvegicus. Briefly: Hypoglycemic activity in fasted glucose primed Sprague-Dawley rat assessed as plasma glucose level at 25 mg/kg administered via oral gavage measured after 2 hrs by glucose-oxidase method relative to control. In short, it runs like this:
as §1

The test system of assay [4] is Rattus norvegicus. Briefly: Hypoglycemic activity in fasted glucose primed Sprague-Dawley rat assessed as plasma glucose level at 50 mg/kg administered via oral gavage measured after 2 hrs by glucose-oxidase method relative to control. In short, it runs like this: as §1
Assay [5] relates to Rattus norvegicus. Briefly: Hypoglycemic activity in fasted glucose primed Sprague-Dawley rat assessed as plasma glucose level at 200 mg/kg administered via oral gavage measured after 2 hrs by glucose-oxidase method relative to control. The method in brief:
as §1

Assay [6] has as its system Rattus norvegicus. Briefly: Hypoglycemic activity in fasted glucose primed Sprague-Dawley rat assessed as plasma glucose level at 6 mg/kg administered via oral gavage measured after 2 hrs by glucose-oxidase method relative to control.

A word on the inhibition in vivo: it is the percentage by which the read-out fell short of the control.

On to `c1csc(C(/N=C2\CCCCCCN2)C2CC2)c1` (stereo unspecified), for which the inhibition in vivo at 12.5 mg/kg in assay [1] was 17%. For the same compound, in assay [2], the inhibition in vivo at 100 mg/kg amounted to 50%.

With `c1ccc(C(/N=C2\CCCCCN2)C2CCCC2)cc1` (stereo unspecified), the inhibition in vivo at 12.5 mg/kg in assay [1] worked out at 12%. In assay [2], the inhibition in vivo at 100 mg/kg was 46%.

Turning to `COc1ccc(C(/N=C2\CCCCCN2)C2CC2)cc1` (stereo unspecified), in assay [1], the inhibition in vivo at 12.5 mg/kg was 1%. Also, in assay [2], the inhibition in vivo at 100 mg/kg is 40%.

`COc1ccc(C(/N=C2\CCC(C(C)(C)C)CCN2)C2CC2)cc1` (stereo unspecified): the inhibition in vivo at 100 mg/kg in assay [2] worked out at 17%.

For the compound `c1ccc(C(/N=C2\CCCCN2)C2CC2)cc1` (stereo unspecified), the inhibition in vivo at 25 mg/kg in assay [3] amounted to 23%. In assay [1], the inhibition in vivo at 12.5 mg/kg came to 1%. The inhibition in vivo at 100 mg/kg in assay [2] was determined as 36%. Further, in assay [4], the inhibition in vivo at 50 mg/kg is 33%.

For `c1ccc(C(/N=C2\CCCCCN2)C2CC2)cc1` (stereo unspecified), in assay [3], the inhibition in vivo at 25 mg/kg worked out at 18%. Further, the inhibition in vivo at 12.5 mg/kg in assay [1] came to 5%. For the same compound, the inhibition in vivo at 100 mg/kg in assay [2] worked out at 51%. Also, the inhibition in vivo at 50 mg/kg in assay [4] was 41%.

With `c1ccc(C(/N=C2\CCCCCCN2)C2CC2)cc1` (stereo unspecified), in assay [3], the inhibition in vivo at 25 mg/kg worked out at 26%. Moreover, in assay [1], the inhibition in vivo at 12.5 mg/kg came to 0%. In addition, the inhibition in vivo at 100 mg/kg in assay [2] came out at 58%. Further, the inhibition in vivo at 50 mg/kg in assay [4] is 46%.

On to `Cc1ccc(C(/N=C2\CCCCCN2)C2CC2)c(C)c1` (stereo unspecified), for which, in assay [3], the inhibition in vivo at 25 mg/kg was 29%. Further, the inhibition in vivo at 12.5 mg/kg in assay [1] is 14%. For the same compound, the inhibition in vivo at 100 mg/kg in assay [2] was 56%. The inhibition in vivo at 50 mg/kg in assay [4] was found to be 43%.

With `Cc1ccc(C(/N=C2\CCCCCCCN2)C2CC2)c(C)c1` (stereo unspecified), the inhibition in vivo at 25 mg/kg in assay [3] amounted to 37%. Also, in assay [1], the inhibition in vivo at 12.5 mg/kg is 17%. For the same compound, in assay [2], the inhibition in vivo at 100 mg/kg was found to be 61%. For the same compound, the inhibition in vivo at 50 mg/kg in assay [4] came out at 47%.

In the case of `c1ccc2c(C(/N=C3\CCCCCN3)C3CC3)cccc2c1` (stereo unspecified), the inhibition in vivo at 100 mg/kg in assay [2] came to 21%.

On to `c1ccc(C(/N=C2\CCCCCN2)C2CCC2)cc1` (stereo unspecified), for which, in assay [1], the inhibition in vivo at 12.5 mg/kg amounted to 14%. Also, the inhibition in vivo at 100 mg/kg in assay [2] was determined as 44%.

For `c1ccc(C(/N=C2\CCCCCN2)C2CCCCC2)cc1` (stereo unspecified), the inhibition in vivo at 100 mg/kg in assay [2] stood at 0%.

`c1ccc(C(/N=C2\CCCCCN2)C2CCCCCC2)cc1` (stereo unspecified): the inhibition in vivo at 100 mg/kg in assay [2] stood at 6%.

On to `c1coc(C/N=C2\CCCCCN2)c1`, for which, in assay [5], the inhibition in vivo at 200 mg/kg turned out to be 0%. In assay [2], the inhibition in vivo at 100 mg/kg came out at 0%.

In the case of `CC(Cc1cccs1)/N=C1\CCCCCN1` (stereo unspecified), the inhibition in vivo at 12.5 mg/kg in assay [1] stood at 0%. The inhibition in vivo at 100 mg/kg in assay [2] came out at 41%.

Regarding `CCC(Cc1cccs1)/N=C1\CCCN1` (stereo unspecified), in assay [2], the inhibition in vivo at 100 mg/kg is 35%.

`CCC(Cc1cccs1)/N=C1\CCCCN1` (stereo unspecified): the inhibition in vivo at 12.5 mg/kg in assay [1] was found to be 9%. In addition, the inhibition in vivo at 100 mg/kg in assay [2] was determined as 42%.

`CCC(Cc1cccs1)/N=C1\CCCCCN1` (stereo unspecified): the inhibition in vivo at 12.5 mg/kg in assay [1] was 10%. The inhibition in vivo at 100 mg/kg in assay [2] was determined as 54%.

Consider `CCC(Cc1cccs1)/N=C1\CCCCCCN1` (stereo unspecified), for which the inhibition in vivo at 100 mg/kg in assay [2] is 44%.

As to `CCC(Cc1cccs1)/N=C1\CCCCCCCN1` (stereo unspecified), the inhibition in vivo at 12.5 mg/kg in assay [1] came to 31%. Also, the inhibition in vivo at 100 mg/kg in assay [2] came out at 68%.

`CCC(Cc1cccs1)/N=C1\CCC(C(C)(C)C)CCN1` (stereo unspecified): the inhibition in vivo at 100 mg/kg in assay [2] was 32%.

As for `CC(/N=C1\CCCCCN1)C(C)c1cccs1` (stereo unspecified), in assay [1], the inhibition in vivo at 12.5 mg/kg was 0%. Moreover, the inhibition in vivo at 100 mg/kg in assay [2] is 46%.

In the case of `C=CCC(Cc1cccs1)/N=C1\CCCCCN1` (stereo unspecified), in assay [1], the inhibition in vivo at 12.5 mg/kg worked out at 14%. Also, the inhibition in vivo at 100 mg/kg in assay [2] is 65%. Also, in assay [4], the inhibition in vivo at 50 mg/kg turned out to be 49%.

For `c1csc(C(/N=C2\CCCCN2)C2CC2)c1` (stereo unspecified), in assay [2], the inhibition in vivo at 100 mg/kg came out at 28%.

As to `c1csc(C(/N=C2\CCCCCN2)C2CC2)c1` (stereo unspecified), the inhibition in vivo at 12.5 mg/kg in assay [1] turned out to be 33%. Besides, the inhibition in vivo at 100 mg/kg in assay [2] stood at 44%.

`c1ccc(C(/N=C2\CCCCN2)c2ccco2)cc1` (stereo unspecified): the inhibition in vivo at 25 mg/kg in assay [3] is 10%. Further, the inhibition in vivo at 12.5 mg/kg in assay [1] was 13%. In addition, the inhibition in vivo at 100 mg/kg in assay [2] is 27%. Besides, the inhibition in vivo at 50 mg/kg in assay [4] is 28%.

Consider `c1ccc(C(/N=C2\CCCCCN2)c2ccco2)cc1` (stereo unspecified), for which the inhibition in vivo at 25 mg/kg in assay [3] was 34%. Moreover, the inhibition in vivo at 12.5 mg/kg in assay [1] turned out to be 5%. In addition, the inhibition in vivo at 100 mg/kg in assay [2] worked out at 52%. Moreover, the inhibition in vivo at 50 mg/kg in assay [4] was found to be 37%.

With `c1ccc(C(/N=C2\CCCCCCN2)c2ccco2)cc1` (stereo unspecified), in assay [3], the inhibition in vivo at 25 mg/kg amounted to 29%. In assay [1], the inhibition in vivo at 12.5 mg/kg came to 22%. Also, the inhibition in vivo at 100 mg/kg in assay [2] came out at 61%. For the same compound, in assay [4], the inhibition in vivo at 50 mg/kg amounted to 42%.

For `c1ccc(C(/N=C2\CCCCN2)c2cccs2)cc1` (stereo unspecified), the inhibition in vivo at 25 mg/kg in assay [3] amounted to 31%. For the same compound, the inhibition in vivo at 12.5 mg/kg in assay [1] worked out at 13%. In assay [2], the inhibition in vivo at 100 mg/kg came out at 32%.

Consider `c1ccc(C(/N=C2\CCCCCN2)c2cccs2)cc1` (stereo unspecified), for which the inhibition in vivo at 25 mg/kg in assay [3] came out at 36%. The inhibition in vivo at 12.5 mg/kg in assay [1] was found to be 23%. Further, in assay [2], the inhibition in vivo at 100 mg/kg worked out at 50%. Besides, the inhibition in vivo at 50 mg/kg in assay [4] turned out to be 46%.

For `c1ccc(C(/N=C2\CCCCCCN2)c2cccs2)cc1` (stereo unspecified), the inhibition in vivo at 25 mg/kg in assay [3] was determined as 37%. In addition, the inhibition in vivo at 12.5 mg/kg in assay [1] is 29%. The inhibition in vivo at 100 mg/kg in assay [2] was found to be 41%. Also, the inhibition in vivo at 50 mg/kg in assay [4] turned out to be 37%.

Turning to `c1ccc(C(/N=C2\CCCCCCCCCCCN2)c2cccs2)cc1` (stereo unspecified), in assay [2], the inhibition in vivo at 100 mg/kg worked out at 4%.

With `C1CCN/C(=N/[C@@H]2CCC[C@@H]2C2CCCCC2)CC1`, in assay [3], the inhibition in vivo at 25 mg/kg was 42%. For the same compound, the inhibition in vivo at 12.5 mg/kg in assay [1] was found to be 33%. Further, in assay [6], the inhibition in vivo at 6 mg/kg was 13%. In addition, the inhibition in vivo at 100 mg/kg in assay [2] was found to be 53%. In assay [4], the inhibition in vivo at 50 mg/kg turned out to be 49%.

As for `c1ccc(C(/N=C2\CCCCN2)c2ccccc2)cc1`, the inhibition in vivo at 25 mg/kg in assay [3] turned out to be 42%. In addition, the inhibition in vivo at 12.5 mg/kg in assay [1] is 41%. Also, in assay [6], the inhibition in vivo at 6 mg/kg came to 12%. In addition, in assay [2], the inhibition in vivo at 100 mg/kg came to 46%. Moreover, the inhibition in vivo at 50 mg/kg in assay [4] came to 52%.

Take `CCCCNC(=O)NS(=O)(=O)c1ccc(C)cc1` [TOLBUTAMIDE]: the inhibition in vivo at 25 mg/kg in assay [3] came to 29%. Further, the inhibition in vivo at 12.5 mg/kg in assay [1] worked out at 16%. In addition, in assay [2], the inhibition in vivo at 100 mg/kg turned out to be 41%. Further, in assay [4], the inhibition in vivo at 50 mg/kg was 43%.
